Consider eight molecules from ChEMBL document CHEMBL1122798, “Trypanocidal 1,3-arylene diketone bis(guanylhydrazone)s. Structure-activity relationships among substituted and heterocyclic analogues” (1984).

By ED50 is commonly meant the dose that gives a 50% effect, or the effect in half of the subjects.

Assay type in all cases: functional
In assay [1] the test system is Mus musculus. Kind of assay: Compound was tested for Trypanocidal Activity in mice at 6 mg/kg; 26/30.
The subject of assay [2] is Mus musculus. Kind of assay: Compound was tested for Trypanocidal Activity in mice at 2.5 mg/kg; 21/35.
The test system of assay [3] is Mus musculus. Kind of assay: Compound was tested for Trypanocidal Activity in mice at 4 mg/kg; 20/30.
Assay [4] relates to Mus musculus. Kind of assay: Compound was tested for Trypanocidal Activity in mice at 15 mg/kg; 10/10.
Assay [5] relates to Mus musculus. Kind of assay: Compound was tested for Trypanocidal Activity in mice at 25 mg/kg; 10/10.
Assay [6] concerns Mus musculus. Kind of assay: Compound was tested for Trypanocidal Activity in mice at 60 mg/kg; 0/5.
Assay [7] concerns Mus musculus. Kind of assay: Compound was tested for Trypanocidal Activity in mice at 1.0 mg/kg; 0/10.
The subject of assay [8] is Mus musculus. Kind of assay: Compound was tested for Trypanocidal Activity in mice at 10 mg/kg; 19/20.
The test system of assay [9] is Mus musculus. Kind of assay: Compound was tested for Trypanocidal Activity in mice at 1.5 mg/kg; 2/25.
Assay [10] concerns Mus musculus. Kind of assay: Compound was tested for Trypanocidal Activity in mice at 40 mg/kg; toxic deaths; 1/5.
For assay [11], the species on record is Mus musculus. Kind of assay: Effective dose against Trypanosoma brucei infection in mice. The essentials: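 Female Swiss-Webster mice (20–25 g) were infected ip with 5×10^4 T. brucei EATRO 110 organisms in fresh mouse blood diluted with minimum essential medium. Groups of 5 or 10 received a single ip dose in normal saline (solution or milled suspension, 20 μL/g) 6 h post-infection. Deaths within 72 h were scored as toxic. Survivors aparasitemic at 28 days (tail-blood wet films, phase contrast) counted as cures. ED50 was computed by Bliss/Litchfield–Wilcoxon, excluding toxic dosages.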

Assay [12] has as its system Mus musculus. Kind of assay: Compound was tested for Trypanocidal Activity in mice at 15 mg/kg; 0/5.
The test system of assay [13] is Mus musculus. Kind of assay: Compound was tested for Trypanocidal Activity in mice at 100 mg/kg; 0/5.
For assay [14], the system named is Mus musculus. Kind of assay: Compound was tested ffor Trypanocidal Activity in mice at 500 mg/kg; 0/5.
Assay [15] relates to Mus musculus. Kind of assay: Compound was tested for Trypanocidal Activity in mice at 40 mg/kg; 0/5.
Assay [16] relates to Mus musculus. Kind of assay: Compound was tested for Trypanocidal Activity in mice at 25 mg/kg; 0/15.
The test system of assay [17] is Mus musculus. Kind of assay: Compound was tested for Trypanocidal Activity in mice at 15 mg/kg; 16/20.
Assay [18] deals with Mus musculus. Kind of assay: Compound was tested for Trypanocidal Activity in mice at 10 mg/kg; 14/20.
The subject of assay [19] is Mus musculus. Kind of assay: Compound was tested for Trypanocidal Activity in mice at 40 mg/kg; 1/5.
Assay [20] has as its system Mus musculus. Kind of assay: Compound was tested for Trypanocidal Activity in mice at 25 mg/kg; 7/10.
In assay [21] the test system is Mus musculus. Kind of assay: Compound was tested for Trypanocidal Activity in mice at 6 mg/kg; 9/20.
In assay [22] the test system is Mus musculus. Kind of assay: Compound was tested for Trypanocidal Activity in mice at 4 mg/kg; 0/5.
For assay [23], the system named is Mus musculus. Kind of assay: Compound was tested for Trypanocidal Activity in mice at 4 mg/kg; 10/20.
The subject of assay [24] is Mus musculus. Kind of assay: Compound was tested for Trypanocidal Activity in mice at 40 mg/kg; 10/10.
For assay [25], the system named is Mus musculus. Kind of assay: Compound was tested for Trypanocidal Activity in mice at 1.5 mg/kg; 0/10.
In assay [26] the test system is Mus musculus. Kind of assay: Compound was tested for Trypanocidal Activity in mice at 60 mg/kg; 3/5.
Assay [27] deals with Mus musculus. Kind of assay: Compound was tested for Trypanocidal Activity in mice at 6 mg/kg; 17/20.
The test system of assay [28] is Mus musculus. Kind of assay: Compound was tested for Trypanocidal Activity in mice at 2.5 mg/kg; 1/10.
Assay [29] deals with Mus musculus. Kind of assay: Compound was tested for Trypanocidal Activity in mice at 15 mg/kg; 19/20.
Assay [30] deals with Mus musculus. Kind of assay: Compound was tested for Trypanocidal Activity in mice at 10 mg/kg; 20/20.
The subject of assay [31] is Mus musculus. Kind of assay: Compound was tested for Trypanocidal Activity in mice at 25 mg/kg; 18/20.
Assay [32] deals with Mus musculus. Kind of assay: Compound was tested for Trypanocidal Activity in mice at 10 mg/kg; 0/5.
The test system of assay [33] is Mus musculus. Kind of assay: Compound was tested for Trypanocidal Activity in mice at 40 mg/kg; 5/5.
Assay [34] deals with Mus musculus. Kind of assay: Compound was tested for Trypanocidal Activity in mice at 15 mg/kg; 4/15.
Assay [35] relates to Mus musculus. Kind of assay: Compound was tested for Trypanocidal Activity in mice at 25 mg/kg; 10/15.
Assay [36] relates to Mus musculus. Kind of assay: Compound was tested for Trypanocidal Activity in mice at 6 mg/kg; 9/10.
For assay [37], the system named is Mus musculus. Kind of assay: Compound was tested for Trypanocidal Activity in mice at 15 mg/kg; 9/10.
Assay [38] deals with Mus musculus. Kind of assay: Compound was tested for Trypanocidal Activity in mice at 2.5 mg/kg; 15/30.
For assay [39], the system named is Mus musculus. Kind of assay: Compound was tested for Trypanocidal Activity in mice at 10 mg/kg; 10/10.
In assay [40] the test system is Mus musculus. Kind of assay: Compound was tested for Trypanocidal Activity in mice at 1.5 mg/kg; 3/30.
For assay [41], the system named is Mus musculus. Kind of assay: Compound was tested for Trypanocidal Activity in mice at 4 mg/kg; 22/30.
Assay [42] relates to Mus musculus. Kind of assay: Compound was tested for Trypanocidal Activity in mice at 25 mg/kg; toxic deaths; 8/10.
The test system of assay [43] is Mus musculus. Kind of assay: Compound was tested for Trypanocidal Activity in mice at 10 mg/kg; 1/20.
Assay [44] concerns Mus musculus. Kind of assay: Compound was tested for Trypanocidal Activity in mice at 15 mg/kg; 11/20.
Assay [45] deals with Mus musculus. Kind of assay: Compound was tested for Trypanocidal Activity in mice at 6 mg/kg; 0/10.
The test system of assay [46] is Mus musculus. Kind of assay: Compound was tested for Trypanocidal Activity in mice at 25 mg/kg; 4/5.

Turning to `C/C(=N\NC(=N)N)c1cc(N)cc(/C(C)=N/NC(=N)N)c1.Cl`, the Cures/total in the assay on Mus musculus [1] stood at 26; with Mus musculus [2], 21; with Mus musculus [3], 20; in the assay with Mus musculus [5], 10; in the assay with Mus musculus [6] it was 0; in the assay with Mus musculus [7] it was 0. The Cures/total is 19 with Mus musculus [8], 2 with Mus musculus [9] and 1 in the assay on Mus musculus [10]. Besides, in the assay with Mus musculus [4], the “Mice cured (number)” value is recorded as 10. In the assay listed under Mus musculus [11], this molecule returned an ED50 of 2.8 mg/kg.

`C/C(=N\NC(=N)N)c1cc(/C(C)=N/NC(=N)N)c(O)cc1O.Cl`: the Cures/total in the assay on Mus musculus [12], in the assay on Mus musculus [13], with Mus musculus [14] and with Mus musculus [15] was 0 in each case.

As to `CCCC/C(=N\NC(=N)N)c1cccc(/C(CCCC)=N/NC(=N)N)c1.Cl`, the Cures/total in the assay with Mus musculus [15], in the assay with Mus musculus [16] and with Mus musculus [6] was 0 throughout.

Regarding `C/C(=N\NC(=N)N)c1cc(O)cc(/C(C)=N/NC(=N)N)c1.Cl`, the Cures/total amounted to 16 with Mus musculus [17]; 14 with Mus musculus [18]; 1 in the assay on Mus musculus [19]; 0 with Mus musculus [6]; 7 with Mus musculus [20]; 9 in the assay on Mus musculus [21]. Further, the Cures/total with Mus musculus [22] is 0. The ED50 in the assay listed under Mus musculus [11] is 7.3 mg/kg.

Turning to `C/C(=N\NC(=N)N)c1cccc(/C(C)=N/NC(=N)N)n1.Cl`, the Cures/total in the assay on Mus musculus [13] stood at 0; with Mus musculus [23] it was 10; in the assay with Mus musculus [24] it was 10; in the assay on Mus musculus [25] it was 0; in the assay on Mus musculus [26], 3; with Mus musculus [27], 17. Moreover, the Cures/total was found to be 1 in the assay with Mus musculus [28], 19 in the assay with Mus musculus [29], 20 in the assay on Mus musculus [30] and 18 with Mus musculus [31]. This molecule displayed an ED50 in the assay filed under Mus musculus [11] of 4.1 mg/kg.

On to `C/C(=N\NC(=N)N)c1ccc([N+](=O)[O-])c(/C(C)=N/NC(=N)N)c1.Cl`, for which the Cures/total with Mus musculus [32] worked out at 0; in the assay on Mus musculus [33], 5; in the assay on Mus musculus [34], 4; in the assay with Mus musculus [35], 10; in the assay with Mus musculus [6], 0. In the assay filed under Mus musculus [11], this molecule yielded a 50% effective dose (ED50) of 20 mg/kg.

As for `CC(=O)Nc1cc(/C(C)=N/NC(=N)N)cc(/C(C)=N/NC(=N)N)c1.Cl`, the Cures/total is given as 9 in the assay on Mus musculus [36]; 9 in the assay with Mus musculus [37]; 15 with Mus musculus [38]; 10 in the assay with Mus musculus [39]; 0 in the assay on Mus musculus [15]; 3 in the assay on Mus musculus [40]. For the same molecule, the Cures/total was 0 in the assay with Mus musculus [7], 22 in the assay with Mus musculus [41] and 8 in the assay on Mus musculus [42].

`C/C(=N\NC(=N)N)c1cncc(/C(C)=N/NC(=N)N)c1.Cl`: the Cures/total with Mus musculus [43] came out at 1; in the assay on Mus musculus [44], 11; in the assay with Mus musculus [45], 0; in the assay with Mus musculus [46] it was 4; in the assay with Mus musculus [19], 1.
